# Screening results from PubChem.
# An excerpt weighted towards active compounds, which were near 2.8% of everything screened.
# NPY2 pot ag: potentiates or activates human NPY-Y2 receptor. P49146. cells expressing NPY-Y2, potentiator/agonist read-out. activation, % at 3.6 µM. hit rate 0.45% among 220,000. AID 1359; in the data active means activation above about 27%;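 further: cells stimulated with NPY near EC25 plus isoproterenol at EC100; 0% = vehicle plus submaximal agonist and 100% = vehicle plus saturating agonist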
# Target sequence (P49146 whole entry, looked up): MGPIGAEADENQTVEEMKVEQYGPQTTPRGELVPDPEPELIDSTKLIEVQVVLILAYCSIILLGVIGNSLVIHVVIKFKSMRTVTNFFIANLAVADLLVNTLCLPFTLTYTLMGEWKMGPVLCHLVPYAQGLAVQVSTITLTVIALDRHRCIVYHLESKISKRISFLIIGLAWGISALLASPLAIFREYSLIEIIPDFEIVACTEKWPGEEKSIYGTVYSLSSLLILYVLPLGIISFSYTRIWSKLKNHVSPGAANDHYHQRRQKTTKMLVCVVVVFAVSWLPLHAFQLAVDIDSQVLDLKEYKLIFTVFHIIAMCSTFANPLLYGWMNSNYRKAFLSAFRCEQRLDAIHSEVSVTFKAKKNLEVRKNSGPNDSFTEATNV
# MDM2 E3 inh: blocks human Mdm2 ubiquitin ligase activity; Q00987; cell-based MDM2 ubiquitination luciferase reporter, 2 h; 0 = plate control, 100 = twice control, blank-subtracted; signal enhancement, % at 5 µM; hit rate 0.11% among 210,000; AID 1230;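 active means signal enhancement of 30% or more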;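 further: luminescence tracks abundance of the self-degrading MDM2-luciferase fusion protein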
#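 System: stable MDM2–luciferase fusion reporter cells / Input: 2000 cells seeded into each well / Schedule: 4 h settle plus 2 h compound, 37 °C / Compound: single-point 5 µM / Buffer or medium: cells held in DMEM / Benchmarks: control and blank well means / Evaluation: percent signal gain over controls, blank-subtracted / Measured by: luciferase luminescence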
# NPY-Y2 antag: antagonists of human neuropeptide Y receptor Y2; NPY-Y2 expressing cells, antagonist mode; AID 793; inhibition, % at 2.7 µM; P49146; hit rate 0.99% among 140,000; in the data active means inhibition above about 17%;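 further: 0% = vehicle with agonist challenge and 100% = reference antagonist with challenge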
# NPY1 pot ag: potentiators or agonists of human neuropeptide Y receptor Y1; hit rate 0.37% among 220,000; activation, % at 3.6 µM; P25929; NPY-Y1 expressing cells, potentiator/agonist activation; in the data active means activation above about 33%, passing the limit was not always enough;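 further: cells stimulated with NPY at EC10 then isoproterenol at EC100; 0% = low agonist plus stimulus and 100% = saturating agonist plus stimulus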
# Target sequence (P25929 whole entry, looked up): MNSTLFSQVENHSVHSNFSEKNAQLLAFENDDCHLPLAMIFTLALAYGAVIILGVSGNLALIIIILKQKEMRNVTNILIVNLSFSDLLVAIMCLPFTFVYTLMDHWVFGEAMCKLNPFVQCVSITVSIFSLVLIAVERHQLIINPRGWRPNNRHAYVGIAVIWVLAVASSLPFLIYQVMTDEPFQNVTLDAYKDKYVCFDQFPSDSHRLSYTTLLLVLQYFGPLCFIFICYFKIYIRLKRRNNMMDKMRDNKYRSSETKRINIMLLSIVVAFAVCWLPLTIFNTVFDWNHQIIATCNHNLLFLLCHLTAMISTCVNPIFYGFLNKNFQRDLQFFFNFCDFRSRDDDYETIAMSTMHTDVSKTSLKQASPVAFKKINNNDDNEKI
# NPY-Y1 antag: NPY-Y1 (human) receptor antagonism; HEK293-CNG Y1 cells, membrane potential fluorescence; NPY at EC95, then isoproterenol; hit rate 1% among 200,000; inhibition, % at 3.6 µM;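 active means inhibition above the campaign mean inhibition of all tested compounds plus 3 SD, cut at about 20% in these data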;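 further: 0% = DMSO wells given NPY plus isoproterenol and 100% = isoproterenol alone without NPY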
#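 Test system – HEK293 Y1/CNG channel cell line · Also added – NPY agonist 25 nM, then isoproterenol 1 µM plus Ro 20-1724 25 µM · Compound dosing – one concentration, 3.6 µM, in 0.4% DMSO · Schedule – compound incubation 1 h at room temperature, readout 45 min post-stimulation · Technique – fluorescence, membrane potential probe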
# Measles CPE: protection of cells from measles virus; Measles virus-infected cells, CPE protection, absorbance; protection (pct of control), % at 4 µM; hit rate 1.5% among 140,000; AID 841; in the data active means protection mostly above about 24%, no sharp cut-off; inactive means mostly below about 26%
# NPY-Y1 confirm: human NPY-Y1 potentiation or agonism, confirmation; shares compounds with NPY1 pot ag; cell-based NPY-Y1 potentiator/agonist assay; activation, % at 3.6 µM; hit rate 20% among 280; AID 1546; in the data active means activation above about 45%;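 further: cells challenged with NPY at its EC10 plus isoproterenol stimulus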
# NPY-Y2 counter: potentiates or activates NPY-Y2, counter-screen for NPY-Y1 hits | shares compounds with NPY1 pot ag | activation, % at 3.6 µM | HEK293-CNG cells, membrane-potential fluorescence (FLIPR), 1536-well | hit rate 20% among 280 | AID 1649; in the data active means activation above about 33%
# NPY-Y1 agonist: activates human NPY-Y1, counter-screen for NPY-Y1 potentiators; HEK293 Y1-CNGC, membrane potential fluorescence, agonist mode; hit rate 50% among 280; activation, % at 3.6 µM; shares compounds with NPY1 pot ag;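 active means percent activation above the mean of DMSO-only control wells plus 3 SD of those wells, cut at about 18% in these data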;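 further: cells challenged with isoproterenol plus Ro 20-1724 with no NPY in test wells; Y1 agonism lowers isoproterenol-driven cAMP and reduces probe fluorescence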
# NPY-Y2 agonist: counter-screen for NPY-Y1 potentiators or agonists: agonists of NPY-Y2. shares compounds with NPY1 pot ag. HEK293 Y2-CNGC, membrane potential fluorescence, agonist mode. activation, % at 3.6 µM. hit rate 67% among 280. AID 1698;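 active means activation above the solvent-only control wells' mean plus 3 SD, cut at about 11% in these data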;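 further: 0% = DMSO with isoproterenol and 100% = 40 nM NPY maximal response; agonism lowers cAMP so well fluorescence drops in active wells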
# CNGC counter: blocks cyclic nucleotide gated channel in NPY-Y1 counter-screen. AID 1704. hit rate 42% among 280. HEK293-CNG parental, isoproterenol cAMP, membrane potential fluorescence. shares compounds with NPY1 pot ag. inhibition, % at 3.6 µM;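 active means inhibition above the mean of stimulated solvent-only control wells plus 3 SD, cut at about 22% in these data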;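 further: 0% = isoproterenol-stimulated DMSO wells and 100% = unstimulated DMSO wells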
# Numbers without * were called inactive; nt = not tested or not shown.
SMILES,NPY2 pot ag,MDM2 E3 inh,NPY-Y2 antag,NPY1 pot ag,NPY-Y1 antag,Measles CPE,NPY-Y1 confirm,NPY-Y2 counter,NPY-Y1 agonist,NPY-Y2 agonist,CNGC counter
O=C(NNC1=Nc2cccc3cccc1c23)c1ccc(Br)cc1,14.0,-10.6,nt,0.7,0.7,nt,nt,nt,nt,nt,nt
CCn1ncc(Br)c1C(=O)Nc1ccc(F)c([N+](=O)[O-])c1,20.4,-10.9,-1.3,45.4*,-12.0,3.1,40.2,39.0*,39.9*,27.0*,35.6*
COC(=O)c1ccc(C)c(NC(=O)CCc2ccc(OC)cc2)c1,8.0,-3.3,6.7,104.8*,1.6,9.1,-2.9,-3.9,-10.3,-12.4,-7.8
Cc1ccc(C23CC4CC(CC(CN)(C4)C2)C3)cc1,24.8,-21.5,nt,35.4*,4.9,nt,39.5,23.6,20.7*,30.6*,31.0*
Cc1cccc2nc(COc3ccc(Cl)c4cccnc34)cn12,8.9,-7.7,nt,-2.0,5.6,nt,nt,nt,nt,nt,nt
CC1CCN(Cc2c(C#N)c3ccccc3n2C)CC1,-3.5,-14.4,5.2,-4.2,4.7,10.3,nt,nt,nt,nt,nt
O=C(COc1ccc(Cl)cc1)Nc1ccc(Cc2ccncc2)cc1,25.0,-89.0,0.7,62.4*,-4.8,6.8,-47.7,-8.2,-34.9,-8.4,-11.7
CCn1c2ccccc2c2cc(NC(=O)c3cc(OC)cc(OC)c3)ccc21,3.7,-11.9,4.1,-6.4,3.5,2.3,nt,nt,nt,nt,nt
CCC1CCCCN1C(=O)CCc1nnc(Cc2cc(OC)ccc2OC)o1 (stereo unspecified),-10.6,-17.9,nt,-3.5,nt,nt,nt,nt,nt,nt,nt
COc1ccc(-c2cc(C(=O)NCC3CCCO3)c3ccccc3n2)cc1 (stereo unspecified),-12.7,-16.9,nt,-17.0,1.8,nt,nt,nt,nt,nt,nt
Cc1[nH]c2ccccc2c1N=Nc1ccc(F)cc1,18.9,-9.0,nt,39.4*,-6.7,nt,40.3,28.3,32.5*,29.6*,26.4*
COC(=O)c1ccc(NC(=O)CN(c2ccc(OC)cc2)S(C)(=O)=O)cc1,8.8,1.5,-5.4,42.9*,-7.4,21.8,30.4,16.4,40.8*,32.8*,31.6*
CN1CCN(C2CC(=O)N(CCc3ccccc3)C2=O)CC1 (stereo unspecified),5.7,-1.6,nt,6.0,nt,nt,nt,nt,nt,nt,nt
COc1cc2c(cc1NC(=O)CN1C(=O)NC3(CCc4ccccc43)C1=O)oc1ccccc12 (stereo unspecified),19.4,-1.4,-1.8,34.8*,-7.0,1.3,61.9*,39.1*,37.1*,44.0*,44.7*
[O-]/C(=C(\C(=S)Nc1ccc(SC(F)F)cc1)[n+]1ccccc1)c1ccc(Cl)cc1Cl,20.7,-30.7,nt,36.7*,-7.0,nt,48.1*,26.0,35.8*,31.1*,46.7*
COc1ccc(-n2c(SCC(=O)Nc3ncc(Cl)cc3Cl)nc3ccccc32)cc1,-3.7,-9.5,nt,19.5,-4.5,nt,nt,nt,nt,nt,nt
COc1ccc(CNc2nc3ccccc3n2CCN2CCCCC2)cc1,11.0,-3.8,nt,-9.2,9.2,nt,nt,nt,nt,nt,nt
NC(=O)C(=CNc1nc(-c2ccc(Cl)c(Cl)c2)cs1)C(N)=O,15.3,-4.0,nt,21.3,nt,nt,nt,nt,nt,nt,nt
COC(=O)CNC(c1ccccc1)c1cc(Br)ccc1NS(=O)(=O)c1ccc(C)cc1 (stereo unspecified),16.6,6.7,3.9,6.5,10.5,24.3,nt,nt,nt,nt,nt
COc1cccc(/C=N/Nc2snc(SC)c2C#N)c1O,8.4,-25.4,0.8,49.7*,-0.9,6.6,-4.6,4.1,-1.8,18.0*,5.6
Cc1ccc(C2CC(C(F)(F)F)n3nc(C(=O)Nc4c(C)n(C)n(-c5ccccc5)c4=O)cc3N2)cc1 (stereo unspecified),-0.3,8.7,nt,6.3,4.0,nt,nt,nt,nt,nt,nt
Oc1[nH]c2ccc(Br)cc2c1N=NC(=S)N1CCOCC1,4.0,14.2,nt,7.9,nt,nt,nt,nt,nt,nt,nt
Cc1onc(-c2ccc(Cl)cc2Cl)c1-c1csc(N/N=C/c2ccccc2Cl)n1,-2.0,-11.4,nt,15.0,nt,nt,nt,nt,nt,nt,nt
O=C1O/C(=C/C(=O)N2CCOCC2)c2ccccc21,13.6,nt,0.6,-8.7,2.1,2.5,nt,nt,nt,nt,nt
CN(C)Cc1c(O)ccc2oc(Cc3ccccc3)cc12,21.3,-14.6,8.0,53.3*,0.7,13.2,15.6,18.0,20.6*,26.5*,-0.6
SMILES,NPY2 pot ag,MDM2 E3 inh,NPY-Y2 antag,NPY1 pot ag,NPY-Y1 antag,Measles CPE,NPY-Y1 confirm,NPY-Y2 counter,NPY-Y1 agonist,NPY-Y2 agonist,CNGC counter
O=C(NNc1cccc(Cl)n1)Nc1ccc(F)cc1,7.0,-4.9,nt,0.6,4.2,nt,nt,nt,nt,nt,nt
N#CC1=C(N)OC2=C(C(=O)CC(c3ccco3)C2)C1c1ccc(OCc2c(F)cccc2Cl)cc1 (stereo unspecified),-26.7,-5.4,2.9,63.0*,1.0,32.1,-1.9,-10.4,-3.2,-10.2,-3.3
Cc1ccc(C(=O)CSc2ncn[nH]2)cc1,-5.3,-15.1,2.0,-2.9,-4.3,15.1,nt,nt,nt,nt,nt
O=C(N/N=C/c1c[nH]c2ccc(Br)cc12)C1CC1,28.5,-12.5,nt,57.7*,nt,nt,40.2,33.8*,50.2*,43.5*,46.9*
COc1cc2nc(SCc3ccc(C(F)(F)F)cc3)n(Cc3cccs3)c(=N)c2cc1OC,-2.4,-3.9,-3.1,-11.4,10.0,19.5,nt,nt,nt,nt,nt
COc1ccc(CC(=O)Nc2ccc(C(C)=O)cc2)cc1,13.6,-7.5,nt,37.2*,-9.2,nt,23.4,14.7,32.6*,34.9*,31.3*
CCOC(=O)C(C(=O)OCC)C(C[N+](=O)[O-])c1ccccc1 (stereo unspecified),1.7,-5.6,nt,-4.0,3.3,nt,nt,nt,nt,nt,nt
COc1ccccc1-n1c(C)nnc1SCC(N)=O,1.1,-12.7,-0.3,42.5*,-0.5,6.8,0.9,3.6,-3.8,1.1,-4.6
O=C1C2C3c4ccccc4C(Br)(c4ccccc43)C2C(=O)N1c1ccccc1O (stereo unspecified),21.4,-2.7,-1.3,37.7*,-3.2,4.2,33.3,22.0,25.8*,14.7*,31.8*
Cc1noc2ncnc(Sc3ccc(Cl)cc3)c12,3.9,-10.0,11.1,65.7*,-2.1,23.1,-4.0,-6.3,-11.0,5.6,-6.7
Cc1ccc(CSc2nnc(-c3ccc(NS(=O)(=O)c4ccccc4)cc3)o2)cc1,-4.7,-10.8,9.0,-20.9,-3.3,16.9,nt,nt,nt,nt,nt
O=C(COC(=O)c1ccc(NS(=O)(=O)c2cccs2)cc1O)Nc1nc2ccccc2s1,22.5,-5.9,nt,43.1*,-3.3,nt,35.0,24.0,38.2*,24.7*,21.8*
